Test system: Musa x paradisiaca
Test: Competitive inhibition of banana tyrosinase using catechol as substrate by Lineweaver-Burk plot analysis
Procedure, shortened: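 Banana PPO was partially purified: ammonium sulfate to 80% saturation, dialysis in 5 mM phosphate, then a Sepharose 4B-tyrosine-p-aminobenzoic acid affinity column eluted with 1 M NaCl, 5 mM phosphate, pH 7.0. Catechol oxidation was read as the rise in A420, in duplicate, corrected for non-enzymatic change. Ki and inhibition type came from Lineweaver–Burk 1/V vs 1/[S] plots at two inhibitor levels (0.01–0.20 mM).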
`Cc1ccc(NC(=O)Nc2ccc3c(c2)S(=O)(=O)NC3=O)cc1` gave a Kic of 16.2 µM.
In the case of `O=C(Nc1cccc([N+](=O)[O-])c1)Nc1ccc2c(c1)S(=O)(=O)NC2=O`, the Kic is reported as 16.9 µM.
In the case of `O=C(Nc1ccc2c(c1)S(=O)(=O)NC2=O)Nc1ccccc1F`, the Kic is reported as 35.1 µM.
`O=C1NS(=O)(=O)c2cc(NC(=S)Nc3ccc(F)cc3)ccc21` gave a Kic of 14.8 µM.
Compound `O=C(Nc1cccc(Cl)c1)Nc1ccc2c(c1)S(=O)(=O)NC2=O` has a Kic of 5.85 µM.
`O=C1NS(=O)(=O)c2cc(NC(=S)Nc3ccccc3)ccc21` showed a Kic of 10.7 µM.
Compound `O=C(Nc1ccc(F)cc1)Nc1ccc2c(c1)S(=O)(=O)NC2=O` has a Kic of 15.6 µM.
Compound `O=C1NS(=O)(=O)c2cc(NC(=S)Nc3ccc(Cl)cc3Cl)ccc21` has a Kic of 10.1 µM.
For `O=C(Nc1ccc(Cl)cc1)Nc1ccc2c(c1)S(=O)(=O)NC2=O`, the Kic was 40.2 µM.
`O=C(Nc1ccc([N+](=O)[O-])cc1)Nc1ccc2c(c1)S(=O)(=O)NC2=O` showed a Kic of 22 µM.
In the case of `COc1ccc(NC(=S)Nc2ccc3c(c2)S(=O)(=O)NC3=O)cc1`, the Kic is reported as 9.81 µM.
Compound `O=C1NS(=O)(=O)c2cc(NC(=S)Nc3cc(Cl)cc(Cl)c3)ccc21` has a Kic of 13.7 µM.
Work on `O=C1NS(=O)(=O)c2cc(NC(=S)Nc3cccc(I)c3)ccc21` yielded a Kic of 3.95 µM.
`O=C1NS(=O)(=O)c2cc(NC(=S)Nc3ccccc3F)ccc21` gave a Kic of 4.23 µM.
Work on `O=C1NS(=O)(=O)c2cc(NC(=S)Nc3cccc(Cl)c3)ccc21` yielded a Kic of 28.3 µM.
With `COc1cccc(NC(=O)Nc2ccc3c(c2)S(=O)(=O)NC3=O)c1` the Kic was 14.1 µM.
Compound `O=C1NS(=O)(=O)c2cc(NC(=S)Nc3cccc(F)c3)ccc21` has a Kic of 11.1 µM.
Compound `COc1ccc(NC(=O)Nc2ccc3c(c2)S(=O)(=O)NC3=O)cc1` has a Kic of 16.6 µM.
`Cc1ccc(NC(=S)Nc2ccc3c(c2)S(=O)(=O)NC3=O)cc1` showed a Kic of 9.96 µM.
Work on `Nc1ccc2c(c1)S(=O)(=O)NC2=O` yielded a Kic of 13.6 µM.
`O=C(Nc1ccccc1)Nc1ccc2c(c1)S(=O)(=O)NC2=O` showed a Kic of 13.4 µM.
`O=C(Nc1ccc(Cl)c(Cl)c1)Nc1ccc2c(c1)S(=O)(=O)NC2=O` gave a Kic of 14.9 µM.
`O=C(Nc1cccc(F)c1)Nc1ccc2c(c1)S(=O)(=O)NC2=O` showed a Kic of 12.1 µM.
Compound `O=C1NS(=O)(=O)c2cc(NC(=S)Nc3ccc([N+](=O)[O-])cc3)ccc21` has a Kic of 19.5 µM.

Biological target: not listed separately
Test: Inhibition of desert banana tyrosinase using p-cresol as substrate
Set-up: species or system Musa acuminata
In the case of `O[C@@H](CS)[C@@H](O)CS` (relative stereo) [DITHIOTHREITOL], the IC50 is reported as 63 µM.
For `O=S(O)S(=O)(=O)O` [SODIUM METABISULFITE], the IC50 was 65 µM.
Work on `N[C@@H](CS)C(=O)O` [CYSTEINE] yielded an IC50 of 322 µM.
For `O=C1O[C@H]([C@@H](O)CO)C(O)=C1O` [ASCORBIC ACID], the IC50 was 437 µM and the Ki was 530 µM.

— ChEMBL document CHEMBL2016504, “New saccharin derivatives as tyrosinase inhibitors” (Bioorg Med Chem, 2012)
